Data on eleven compounds can be found in ChEMBL document CHEMBL3351712, “Synthesis and antiviral evaluation of 2-amino-6-carbamoylpurine dioxolane nucleoside derivatives and their phosphoramidates prodrugs” (Bioorg Med Chem, 2014).

pEC50: −log10 of the molar value.

A word on the CC50: it is the concentration at which the toxic effect on the cells reaches its halfway point. Usually pEC50 stands for the negative decadic logarithm of the EC50, by convention in mol/L. What is called EC90 is the point of the concentration-response curve where the effect stands at 90%.

One series has as its system CCRF-CEM. As to the kind of experiment: Cytotoxicity against human CEM cell. The format is functional.
In a further series the test system is Vero. As to the kind of experiment: (§1) Cytotoxicity against african green monkey Vero cells. The format is cell-based. The note with it: chlorocebus sabaeus, vero.
A further series concerns HepG2. In words: Cytotoxicity against human HepG2 cells. The format is functional.
In a further series the test system is Hepatitis B virus. As to the kind of experiment: Antiviral activity against Hepatitis B virus. The format is functional, organism-based. An outline of the steps: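 Anti-HBV activity measured in HepG2 cells.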
Series [1] deals with Human immunodeficiency virus 1. In words: Antiviral activity against HIV1. The format is functional, organism-based. An outline of the steps:
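Antiviral assay run in primary human lymphocytes.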

Series [2] can be described thus: (§2) Cytotoxicity against human PBMC. The settings on record: PBMC (peripheral blood mononuclear cells). The format is cell-based.
The test system of the next series is PBMC. Described as §2. The format is cell-based. The note with it: pbmc.
Series [3] is described as follows: as §1. The format is cell-based. The note with it: chlorocebus sabaeus, Vero cells.

On to `Cc1cn([C@H]2C[C@H](N=[N+]=[N-])[C@@H](CO)O2)c(=O)[nH]c1=O` [ZIDOVUDINE], for which the CC50 in the series with CCRF-CEM was 14 µM; with Vero, 56 µM; in the series on HepG2, greater than 100 µM; in series [2], greater than 100 µM. Further, the results for the pEC50 (with Hepatitis B virus; in series [1]) were less than 5.00 and 8.43, respectively. For the same compound, the EC90 is greater than 10 µM in the series with Hepatitis B virus and 0.047 µM in series [1].
With `CCCCCCCCCC(=O)Nc1nc(N)nc2c1ncn2[C@H]1CO[C@@H](CO)O1`, the CC50 with CCRF-CEM is 65 µM; in the series with Vero it was greater than 100 µM; in the series on HepG2 it was greater than 100 µM; in the series with PBMC, greater than 100 µM. The pEC50 is less than 5.00 in the series on Hepatitis B virus and 4.59 in series [1]. The 90% effect concentration (EC90) in the series with Hepatitis B virus is greater than 10 µM; in series [1] it was 65 µM.
Consider `CCCCCCCCCCCCCC(=O)Nc1nc(N)nc2c1ncn2[C@H]1CO[C@@H](CO)O1`, for which the CC50 in the series on CCRF-CEM was 4.6 µM; in the series with Vero, 7.7 µM; in the series on HepG2, 56 µM; in the series with PBMC, greater than 100 µM. For the same compound, the figures for the pEC50 (in the series with Hepatitis B virus; in series [1]) were less than 5.00 and 5.19, respectively. Besides, the EC90 is greater than 10 µM in the series with Hepatitis B virus and 27 µM in series [1].
As for `CCCCCCCC(=O)Nc1nc(N)nc2c1ncn2[C@H]1CO[C@@H](CO)O1`, the CC50 in the series with CCRF-CEM, in the series on Vero, in the series on HepG2 and in the series with PBMC was greater than 100 µM in each case. Further, the pEC50 was less than 5.00 in the series on Hepatitis B virus and 4.68 in series [1]. For the same compound, the figures for the EC90 (in the series on Hepatitis B virus; in series [1]) were greater than 10 µM and 56 µM, respectively.
For the compound `CCCCCCCCCCCC(=O)Nc1nc(N)nc2c1ncn2[C@H]1CO[C@@H](CO)O1`, the CC50 in the series on CCRF-CEM was 13 µM; with Vero it was 53 µM; in the series on HepG2, greater than 100 µM; with PBMC, 60 µM. For the same compound, the pEC50 is less than 5.00 in the series with Hepatitis B virus and 5.44 in series [1]. Also, the values for the EC90 (with Hepatitis B virus; in series [1]) were greater than 10 µM and 18 µM, respectively.
As to `CCCCCCCC/C=C\CCCCCCCC(=O)Nc1nc(N)nc2c1ncn2[C@H]1CO[C@@H](CO)O1`, the half-maximal cytotoxic concentration (CC50) in the series with CCRF-CEM came to 13 µM; in series [3], 19 µM; with HepG2, 11 µM; in series [2], 76 µM. For the same compound, the values for the pEC50 (in the series on Hepatitis B virus; in series [1]) were less than 5.00 and 5.46, respectively. Further, the results for the EC90 (with Hepatitis B virus; in series [1]) were greater than 10 µM and 13 µM, respectively.
As to `CCCC(=O)Nc1nc(N)nc2c1ncn2[C@H]1CO[C@@H](CO)O1`, the CC50 with CCRF-CEM, with Vero, in the series with HepG2 and in the series on PBMC was greater than 100 µM throughout. Moreover, the values for the pEC50 (in the series on Hepatitis B virus; in series [1]) were less than 5.00 and 5.04, respectively. In addition, the EC90 in the series on Hepatitis B virus was greater than 10 µM; in series [1], 38 µM.
Consider `CC(=O)Nc1nc(N)nc2c1ncn2[C@H]1CO[C@@H](CO)O1`, for which the CC50 with CCRF-CEM, with Vero, with HepG2 and in the series with PBMC was greater than 100 µM each time. Also, the pEC50 in the series on Hepatitis B virus was less than 5.00; in series [1] it was 6.25. Besides, the EC90 in the series with Hepatitis B virus is greater than 10 µM; in series [1] it was 12 µM.
As to `Nc1nc(N)c2ncn([C@H]3CO[C@@H](CO)O3)c2n1` [AMDOXOVIR], the 50% cytotoxic concentration (CC50) in the series with CCRF-CEM, in the series on Vero, in the series with HepG2 and with PBMC was greater than 100 µM throughout. In addition, the pEC50 with Hepatitis B virus is 4.92; in series [1], 6.35. The EC90 is greater than 100 µM in the series with Hepatitis B virus and 7.6 µM in series [1].
Consider `CCCCCCCCCCCCCCCC(=O)Nc1nc(N)nc2c1ncn2[C@H]1CO[C@@H](CO)O1`, for which the CC50 with CCRF-CEM was greater than 100 µM; with Vero, 90 µM; with HepG2 it was greater than 100 µM; with PBMC, greater than 100 µM. Moreover, the pEC50 was less than 5.00 with Hepatitis B virus and 5.92 in series [1]. Further, the EC90 is greater than 10 µM in the series on Hepatitis B virus and 6 µM in series [1].
`CCCCCC(=O)Nc1nc(N)nc2c1ncn2[C@H]1CO[C@@H](CO)O1`: the CC50 in the series on CCRF-CEM, in the series on Vero, with HepG2 and in the series with PBMC was greater than 100 µM each time. Further, the pEC50 in the series with Hepatitis B virus is less than 5.00; in series [1], 4.47. Besides, the EC90 in the series with Hepatitis B virus was greater than 10 µM; in series [1], greater than 100 µM.
